Published values collected from several papers.
Compare with care: the assays were run in different laboratories.
Effect on: enzyme activity
Mode: inhibitor
KIT: Mast/stem cell growth factor receptor Kit (KIT, Homo sapiens, UniProt P10721)
PIK3CD: Phosphatidylinositol 4,5-bisphosphate 3-kinase catalytic subunit delta isoform (PIK3CD, Homo sapiens, UniProt O00329)

CN(C)CCNC(=O)c1ccc(-c2nc3ccc4[nH]ncc4c3c3c2CCCC3)c(F)c1  IC50 (KIT): 887 nM
Cc1cccc(N=C2C(=O)N(Cc3ccccc3)c3ccccc32)c1  IC50 (PIK3CD; ADP detection): 21.9 nM
CN(C)C(=O)c1cc2cnc(Nc3cccc4c(=O)cc(N5CCOCC5)oc34)nc2n1C1CCCC1  IC50 (PIK3CD; radiometric): > 10000 nM
C=CC(=O)Nc1cccc(Oc2nc(Nc3ccc(N4CCN(C)CC4)cc3)nc3ccoc23)c1  IC50 (Tyrosine-protein kinase BTK (BTK, Homo sapiens, UniProt Q06187)): < 0.254 nM
Cc1n[nH]c2ccc3nc(-c4ccc(C(=O)NCCN(C)C)cc4)c4c(c3c12)CCCCC4  IC50 (KIT): 328 nM
Cc1ccc(CN2C(=O)C(=Nc3c(C(C)C)cccc3C(C)C)c3ccccc32)cc1  IC50 (PIK3CD; ADP detection): 233 nM
CN(C)C(=O)c1cc2cnc(Nc3ccc(-c4cccc5c(=O)cc(N6CCOCC6)oc45)cn3)nc2n1C1CCCC1  IC50 (PIK3CD; radiometric): 2390 nM
CC(C)c1cccc(C(C)C)c1N=C1C(=O)N(Cc2cccc(Cl)c2)c2ccccc21  IC50 (PIK3CD; ADP detection): 238 nM
CN(C)C(=O)c1cc2cnc(Nc3ccc(-c4cccc5c(=O)cc(N6CCOCC6)oc45)c(F)c3)nc2n1C1CCCC1  IC50 (PIK3CD; radiometric): 40.5 nM
O=C(NO)c1ccc(Cn2cnc3c(Nc4ccc(Cl)cc4)ncnc32)cc1  IC50 (RAC-beta serine/threonine-protein kinase (AKT2, Homo sapiens, UniProt P31751); radiometric): > 20000 nM
O=C1Nc2ccccc2C1=Nc1cccc(Cl)c1  IC50 (PIK3CD; ADP detection): 83.7 nM
COc1ccc(-c2cc(=O)c3ccc(Nc4ncc5cc(C(=O)N(C)C)n(C6CCCC6)c5n4)cc3o2)cc1  IC50 (PIK3CD; radiometric): 9790 nM
CCc1ccc(N=C2C(=O)Nc3ccccc32)cc1  IC50 (PIK3CD; ADP detection): 455 nM
O=C1Nc2ccc(I)cc2/C1=C/c1cc(Br)c(O)c(Br)c1  IC50 (Casein kinase II subunit alpha (CSNK2A1, Homo sapiens, UniProt P68400)): 319 nM
O=C1Nc2ccccc2/C1=N\c1ccc(Cl)cc1  IC50 (PIK3CD; ADP detection): 765 nM
COc1ccc(-c2cc(=O)c3cccc(Nc4ncc5cc(C(=O)N(C)C)n(C6CCCC6)c5n4)c3o2)cc1  IC50 (PIK3CD; radiometric): > 10000 nM
Cc1n[nH]c2ccc3nc(-c4ccc(C(=O)NCCN(C)C)cc4F)c4c(c3c12)CCCCC4  IC50 (KIT): 261 nM
CN(C)C(=O)c1cc2cnc(Nc3ccc(-c4ccc5c(=O)cc(N6CCNCC6)oc5c4)cc3)nc2n1C1CCCC1  IC50 (PIK3CD; radiometric): 9500 nM
CN(C)CCNC(=O)c1ccc(-c2nc3ccc4[nH]ncc4c3c3c2CCCCC3)c(F)c1  IC50 (KIT): 249 nM
CNC(=O)[C@H](Cc1c[nH]c2ccccc12)NC(=O)[C@@H](CC(=O)NO)CC(C)C  IC50 (Matrix metalloproteinase-14 (MMP14, Homo sapiens, UniProt P50281)): 1.37 nM
